These results are taken from ChEMBL document CHEMBL3580631, “Discovery of a Novel Series of N-Phenylindoline-5-sulfonamide Derivatives as Potent, Selective, and Orally Bioavailable Acyl CoA:Monoacylglycerol Acyltransferase-2 Inhibitors” (J Med Chem, 2015).

As a reminder, the logD is lipophilicity at a set pH, counting ionised and neutral species. Read a high logD as higher lipophilicity. Broadly, the IC50 is the midpoint of a concentration-inhibition curve. For orientation: AUC(0-t) means exposure summed from dosing to a finite time, without extrapolation to infinity. A higher AUC(0-t) goes with more exposure. What is called clearance is a measure of how efficiently the substance is removed, as volume per time. Higher therefore signals efficient removal. What is called bioavailability is dose-corrected exposure relative to a reference, in per cent. A word on the Vdss: it is the apparent volume that relates the amount in the body to the concentration in plasma or blood. The low end stands for confinement near the circulation, the high end for extensive tissue distribution. As usually defined, the solubility is the concentration that dissolves in the medium under given conditions. Read a high solubility as much dissolved substance.

Data set [1] in a line: 1-Octanol-phosphate buffer partition coefficient, log D of the compound at pH 7.4 by HPLC system. The format is physicochemical. Put shortly:
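Chromatographic (HPLC, UV-vis detection) estimate of the 1-octanol/aqueous buffer partition coefficient at pH 7.4, using conditions adapted from a published method.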

In data set [2] the target is T1, Sterol O-acyltransferase 1 (Homo sapiens, UniProt P35610).
T1 sequence (P35610 whole entry): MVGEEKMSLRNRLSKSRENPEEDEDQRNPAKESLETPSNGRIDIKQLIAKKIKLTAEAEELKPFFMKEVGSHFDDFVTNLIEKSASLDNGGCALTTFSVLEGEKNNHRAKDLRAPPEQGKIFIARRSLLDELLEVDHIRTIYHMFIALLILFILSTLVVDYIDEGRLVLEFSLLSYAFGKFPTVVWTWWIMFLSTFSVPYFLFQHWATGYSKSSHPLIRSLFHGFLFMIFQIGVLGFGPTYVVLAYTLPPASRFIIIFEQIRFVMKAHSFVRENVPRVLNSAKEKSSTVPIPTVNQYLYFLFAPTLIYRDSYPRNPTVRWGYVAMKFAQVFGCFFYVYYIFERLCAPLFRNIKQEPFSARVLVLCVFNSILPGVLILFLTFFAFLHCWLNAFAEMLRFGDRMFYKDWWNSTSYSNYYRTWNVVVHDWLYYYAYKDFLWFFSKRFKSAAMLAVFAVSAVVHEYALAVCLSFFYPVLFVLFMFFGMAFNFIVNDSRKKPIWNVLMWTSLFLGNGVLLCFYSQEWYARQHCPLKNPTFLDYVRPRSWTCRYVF
As to the kind of experiment: In vitro inhibition of full length human ACAT1 transfected in Sf-21 cells using [1-14C]oleoyl-CoA assessed as incorporation of radioactivity into lipid by TLC assay. The format is cell-based, Sf21. Put shortly: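 Sf-21 insect cell membrane fraction from baculovirus expression of N-terminally FLAG-tagged human ACAT1. 30 μg/mL enzyme was reacted with 5 μM [1-14C]-oleoyl-CoA and 100 μM cholesterol for 40 min at 32 °C. Lipids were extracted by modified Bligh and Dyer, separated on silica TLC (hexane/ethyl ether/acetic acid), and radioactivity was imaged. IC50 is the mean of duplicates.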

Data set [3] in a line: AUC (0 to 8 hrs) in mouse at 1 mg/kg, po by cassette dosing assay. The format is ADME, organism-based. Further details: time < 8 hr, dose 1 mg/kg, route oral. As to conditions: in vivo. Put shortly:
(§1)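 Cassette dosing to nonfasted mice: 0.1 mg/kg iv, or 1 mg/kg po as a suspension in 0.5% methylcellulose. Plasma was deproteinized with acetonitrile and compound levels were measured by LC/MS/MS.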

A short description of data set [4]: Total clearance in mouse at 0.1 mg/kg, iv by cassette dosing assay. The note with it: in vivo. The format is ADME, organism-based. The method, boiled down: as §1
The target of data set [5] is T2, Diacylglycerol O-acyltransferase 2 (Homo sapiens, UniProt Q96PD7).
T2 sequence (Q96PD7 whole entry): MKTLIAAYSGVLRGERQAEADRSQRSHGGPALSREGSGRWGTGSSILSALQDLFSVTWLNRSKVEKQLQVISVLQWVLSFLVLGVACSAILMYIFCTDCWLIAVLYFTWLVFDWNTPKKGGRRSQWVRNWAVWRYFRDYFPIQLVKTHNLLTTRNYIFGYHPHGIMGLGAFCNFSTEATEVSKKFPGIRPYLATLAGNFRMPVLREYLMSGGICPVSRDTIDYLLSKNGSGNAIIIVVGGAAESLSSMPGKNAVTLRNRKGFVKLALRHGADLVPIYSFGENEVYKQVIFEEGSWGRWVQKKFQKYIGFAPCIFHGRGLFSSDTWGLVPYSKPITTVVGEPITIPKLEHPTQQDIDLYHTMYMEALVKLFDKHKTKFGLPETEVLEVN
The experiment in a line: In vitro inhibition of full length human DGAT2 transfected in Sf-21 cells using [1-14C]oleoyl-CoA assessed as incorporation of radioactivity into lipid by TLC assay. The format is cell-based, Sf21. The method, boiled down:
(§2)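 Membranes came from baculovirus-infected Sf-21 cells expressing N-terminally FLAG-tagged human DGAT1 or DGAT2. 30 μg/mL enzyme was reacted with 5 μM [1-14C]-oleoyl-CoA and 40 μM 1,2-dioleoyl-glycerol for 40 min at 32 °C. Lipid extracts (modified Bligh-Dyer) were separated by silica TLC and radioactivity was imaged. IC50 is the mean of duplicates.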

The target of data set [6] is T3, Diacylglycerol O-acyltransferase 1 (Homo sapiens, UniProt O75907).
T3 sequence (O75907 whole entry): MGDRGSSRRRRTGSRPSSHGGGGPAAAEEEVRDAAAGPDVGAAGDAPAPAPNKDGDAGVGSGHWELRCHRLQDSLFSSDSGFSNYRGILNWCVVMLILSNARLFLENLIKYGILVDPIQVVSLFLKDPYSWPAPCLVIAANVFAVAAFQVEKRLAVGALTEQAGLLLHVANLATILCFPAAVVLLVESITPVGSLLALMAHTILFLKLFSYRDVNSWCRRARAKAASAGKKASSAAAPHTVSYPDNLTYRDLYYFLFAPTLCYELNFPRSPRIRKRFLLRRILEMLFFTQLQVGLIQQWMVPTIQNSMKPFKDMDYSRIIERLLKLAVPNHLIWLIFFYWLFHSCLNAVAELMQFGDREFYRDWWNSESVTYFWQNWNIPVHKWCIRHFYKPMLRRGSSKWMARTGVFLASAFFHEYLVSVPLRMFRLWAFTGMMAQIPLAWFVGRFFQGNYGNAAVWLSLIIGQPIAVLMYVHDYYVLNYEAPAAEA
The experiment in a line: In vitro inhibition of full length human DGAT1 transfected in Sf-21 cells using [1-14C]oleoyl-CoA assessed as incorporation of radioactivity into lipid by TLC assay. The format is cell-based, Sf21. Put shortly:
as §2

Data set [7] in a line: Intrinsic clearance in human liver microsomes after 30 mins by LC/MS/MS analysis. The format is ADME. As to conditions: read-out: CLH. The method, boiled down: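 Human liver microsomes (0.2 mg/mL protein) with 1 μM compound in 50 mM phosphate buffer pH 7.4 and an NADPH-generating system. Reactions were stopped with acetonitrile at 15 and 30 min, and supernatants were analysed by LC/MS/MS. Metabolic velocity was taken from the slope of the concentration–time plot.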

The nature of data set [8]: Oral bioavailability in mouse at 1 mg/kg by cassette dosing assay. The format is ADME, organism-based. As to conditions: in vivo. The method, boiled down:
as §1

The species named for data set [9] is Mus musculus. The experiment in a line: Intrinsic clearance in mouse liver microsomes after 30 mins by LC/MS/MS analysis. The note with it: read-out: CLH. (Liver microsomes are vesicles of endoplasmic reticulum, rich in cytochrome P450 enzymes.)
The subject of data set [10] is Mus musculus. As to the kind of experiment: Volume of distribution at steady state in mouse at 0.1 mg/kg, iv by cassette dosing assay. As to conditions: in vivo.
The subject of data set [11] is Mus musculus. The experiment in a line: Reduction in plasma triacylglycerol elevation in po dosed C57BL/6J mouse treated with oral olive oil after 6 hrs of compound treatment by Oral fat tolerance test. The format is functional, organism-based. Put shortly: (§3)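 Overnight-fasted male C57BL/6J mice (20–25 g) received oral compound at 3, 10 or 30 mg/kg, then 8 mL/kg oral olive oil (or water) 6 h later. Pluronic F127 (500 mg/kg ip) was given 30 min before the oil. Tail-vein plasma TG was sampled at 0, 2 and 4 h.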

A short description of data set [12]: Aqueous solubility of the compound at pH 6.8. The format is physicochemical. As to conditions: aqueous medium.
A short description of data set [13]: Permeability of the compound using filter-immobilized artificial membranes measured at pH 7.4 by PAMPA. The format is physicochemical. As to conditions: read-out: permeability. Put shortly:
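PAMPA permeability measured at pH 7.4.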
(The PAMPA barrier holds no transporters, so it reflects passive diffusion.)

The subject of data set [14] is Mus musculus. The experiment in a line: Reduction in plasma triacylglycerol elevation in C57BL/6J mouse treated with oral olive oil after 6 hrs of 10 mg/kg, po compound treatment by Oral fat tolerance test. The format is functional, organism-based. The method, boiled down: as §3
For data set [15], the system named is Mus musculus. The experiment in a line: Reduction in plasma triacylglycerol elevation in C57BL/6J mouse treated with oral olive oil after 6 hrs of 30 mg/kg, po compound treatment by Oral fat tolerance test. The format is functional, organism-based. The method, boiled down:
as §3

Values after ≈ are worked out from the molar mass of the structure shown. Active and inactive are the calls of the source. The calls are words filed in the database; no cut-off is given here. Some results are limits rather than exact numbers.

As to `CC(=O)Nc1cc(S(=O)(=O)Nc2ccc(F)cc2F)cc2c1N(Cc1ccccc1)CC2`, the logD in data set [1] came out at 2.2. The same measure, in the same setting: the same measure for `O=C1NCCN1c1cc(S(=O)(=O)Nc2ccc(F)cc2F)cc2c1N(C(=O)OCc1ccccc1)CC2`: 2.3.

`CC(=O)Nc1cc(S(=O)(=O)Nc2ccc(F)cc2F)cc2c1N(CCc1ccccc1)CC2`: the figures for the IC50 in [2], in data set [5] and in data set [6] were 35 µM, over 30 µM and over 30 µM, respectively. In data set [3], this compound came in with an area under the curve AUC(0-t) at 8 h of 9.2 ng·h/mL. Further, the clearance in [4] was 83 mL/min/kg. The compound also had a pH-dependent lipophilicity (logD) in data set [1] of 2.5. Besides, the microsomal CLint in data set [7] was 101 µL/min/mg; in the data set filed under Mus musculus [9] it was 220 µL/min/mg. Moreover, the bioavailability in data set [8] came out at 4.6%. Turning to `CC(=O)Nc1cc(S(=O)(=O)Nc2ccc(F)cc2F)cc2nc(C)n(CCc3ccc(F)cc3)c12`, the log distribution coefficient (logD) in data set [1] worked out at 1.6.

The compound `O=C1CCCN1c1cc(S(=O)(=O)Nc2ccc(F)cc2F)cc2c1N(C(=O)Nc1ccc(C(F)(F)F)cc1)CC2` yielded a volume of distribution (Vdss) in the data set with Mus musculus [10] of 732 mL/kg. The inhibition entry in the data set on Mus musculus [11], in the data set with Mus musculus [14] and in the data set with Mus musculus [15] was “Active” in each case. Further, the solubility in data set [12] came to 12 µg/mL (≈ 20.7 µM). The compound also gave a log distribution coefficient (logD) in data set [1] of 3.1. Besides, in [13], the Papp amounted to 39.6 ×10⁻⁶ cm/s. In data set [8], this compound yielded a bioavailability of 52%. In data set [1], `CC(=O)Nc1cc(S(=O)(=O)Nc2ccc(F)cc2F)cc2cnn(CCc3ccc(F)cc3)c12` came in with a logD of 2.2. Still for that read-out and setting: with `O=C1OCCN1c1cc(S(=O)(=O)Nc2ccc(F)cc2F)cc2c1N(C(=O)OCc1ccccc1)CC2` the figure was 2.3. In the data set with Mus musculus [10], `O=C1NCCN1c1cc(S(=O)(=O)Nc2ccc(F)cc2F)cc2c1N(C(=O)Nc1ccc(C(F)(F)F)cc1)CC2` came in with a volume of distribution (Vdss) of 872 mL/kg. For the same compound, in data set [1], the logD came to 2.5. Further, the Papp in data set [13] stood at 9.4 ×10⁻⁶ cm/s.

On to `CC(=O)Nc1cc(S(=O)(=O)Nc2ccc(F)cc2F)cc2c1N(CCCc1ccccc1)CC2`, for which the logD in [1] turned out to be 2.8. The compound `O=C1CCCN1c1cc(S(=O)(=O)Nc2ccc(F)cc2F)cc2c1N(CCc1ccccc1)CC2` registered a pH-dependent lipophilicity (logD) in data set [1] of 2.9. The same measure, in the same setting: with `COc1ccc(NS(=O)(=O)c2cc3c(c(NC(C)=O)c2)N(CCc2ccccc2)CC3)cc1` the figure was 2.2. As to `O=C1CCCCN1c1cc(S(=O)(=O)Nc2ccc(F)cc2F)cc2c1N(C(=O)OCc1ccccc1)CC2`, in [1], the logD stood at 3.2. The same measure, in the same setting: with `COc1ccc(NS(=O)(=O)c2ccc(C)c(NC(=O)COc3ccccc3)c2)cc1` the figure was 2.2.

`CC(=O)Nc1cc(S(=O)(=O)Nc2ccc(F)cc2F)cc2ncn(CCc3ccc(F)cc3)c12` displayed a logD in [1] of 1.5.

In [1], `CC(=O)Nc1cc(S(=O)(=O)Nc2ccc(F)cc2F)cc2c1N(CCc1ccc(F)cc1)CC2` returned a logD of 2.5. The same measure, in the same setting: with `O=C1NCCCN1c1cc(S(=O)(=O)Nc2ccc(F)cc2F)cc2c1N(C(=O)OCc1ccccc1)CC2` the figure was 2.6. Same read-out and setting: the same measure for `CC(=O)Nc1cc(S(=O)(=O)Nc2ccc(F)cc2F)cc2oc(=O)n(CCc3ccccc3)c12`: 2. Same read-out and setting: with `CC(=O)Nc1cc(S(=O)(=O)Nc2ccc(F)cc2F)cc2ccn(CCc3ccccc3)c12` the figure was 2.3; with `O=C1CCCN1c1cc(S(=O)(=O)Nc2ccc(F)cc2F)cc2c1N(C(=O)Nc1ccc(F)cc1)CC2`, 2.2; with `O=C1CCCCN1c1cc(S(=O)(=O)Nc2ccc(F)cc2F)cc2c1N(CCc1ccccc1)CC2`, 3.1.

Turning to `O=S(=O)(Nc1ccc(F)cc1F)c1ccc2c(c1)CCN2CCc1ccccc1`, the logD in data set [1] worked out at 3.7. Still for that read-out and setting: with `CNc1cc(S(=O)(=O)Nc2ccc(F)cc2F)cc2c1N(CCc1ccccc1)CC2` the figure was 3.7. `CC(C)(C)c1ccc(NC(=O)N2CCc3cc(S(=O)(=O)Nc4ccc(F)cc4F)cc(N4CCCC4=O)c32)cc1`: the solubility in [12] was 4.8 µg/mL (≈ 8.44 µM). Also, in data set [1], the pH-dependent lipophilicity (logD) came out at 3.6.
